Assay outcomes as filed in PubChem BioAssay.
5HT1E antag: 5-HT1E (human) receptor antagonism | 65,000 compounds, 0.99% hits | P28566 | CHO 5-HT1E Ga15 NFAT-bla reporter, FRET, antagonist | AID 571 | inhibition, % at 6 µM;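 active = inhibition above a set limit, the mean inhibition across every tested compound plus 3 SD, cut at about 29% in these data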;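 also: signal is the 460 over 535 nm emission ratio of beta-lactamase substrate; 0% = agonist plus DMSO wells and 100% = wells without agonist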
S1P1 ag-PAM: agonists and agonism potentiators of human S1P1 receptor | P21453 | S1P1 CRE-bla cells, forskolin, beta-lactamase FRET, potentiator mode; S1P1 agonist co-added at EC20, 2 nM; 100% = saturating reference agonist, 0% = basal | activation, % at 9.5 µM | 56,000 compounds, 0.57% hits | AID 449;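 active = activation above a cutoff set at the mean activation of all tested compounds plus 3 SD, cut at about 54% in these data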;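 also: forskolin at 4 µM as EC80 and the EC20 agonist is SEW2871; 100% = SEW2871 at its EC100 plus forskolin at EC80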
5HT1E ag: agonists of human 5-HT1E serotonin receptor; P28566; CHO 5-HT1E Ga15 NFAT-bla reporter, FRET; 0% DMSO wells, 100% control agonist wells; activation, % at 6 µM; 65,000 compounds, 0.69% hits; AID 574;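 active = activation above a set limit, the screen-wide mean activation plus 3 SD, cut at about 8.5% in these data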;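 also: 100% = positive control agonist at 1 µM giving full maximal response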
S1P3 agonist: S1P3 (human) receptor agonism; 60,000 compounds, 0.1% hits; AID 373; activation, % at 4.5 µM; Q99500; S1P3 NFAT-BLA reporter cells, FRET ratio; relative to 1 µM S1P, basal subtracted;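 active = activation above the screen-wide mean plus 3 SD, cut at about 4.5% in these data, passing the limit was not always enough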
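material = human S1P3 NFAT-BLA reporter CHO cells | schedule = 4 h compound at 37 °C, 2 h substrate at RT | measured by = fluorescent BLA substrate, ex 405 nm, em 460/535 nm ratio | controls = 1 µM S1P reference | replication = primary once, confirmation triplicate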
5-HT1A blocker: blocks the human serotonin 5-HT1a receptor | inhibition, % at 10 µM | P08908 | 62,000 compounds, 0.68% hits | CHO 5-HT1a Ga15 NFAT-bla reporter, antagonist mode;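 active = inhibition above the mean of all tested compounds plus 3 SD, cut at about 43% in these data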;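 also: receptor stimulated by 5-CT agonist at 100 nM near EC80; beta-lactamase reporter measured by ratiometric fluorescence of a cleavable substrate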
Target sequence (P08908 whole entry, looked up): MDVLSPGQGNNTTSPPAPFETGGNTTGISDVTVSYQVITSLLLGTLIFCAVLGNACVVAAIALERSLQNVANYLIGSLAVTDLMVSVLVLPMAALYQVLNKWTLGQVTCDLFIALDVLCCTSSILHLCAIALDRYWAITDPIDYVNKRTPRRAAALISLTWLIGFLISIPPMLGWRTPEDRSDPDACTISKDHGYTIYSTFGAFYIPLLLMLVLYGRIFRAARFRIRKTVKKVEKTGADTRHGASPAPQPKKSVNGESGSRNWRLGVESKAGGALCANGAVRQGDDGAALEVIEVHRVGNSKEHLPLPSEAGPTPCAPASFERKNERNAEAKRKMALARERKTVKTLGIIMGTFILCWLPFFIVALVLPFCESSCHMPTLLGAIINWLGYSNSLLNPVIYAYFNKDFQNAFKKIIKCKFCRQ
5HT1a ag: activates the human 5-HT1a serotonin receptor; AID 567; 65,000 compounds, 0.56% hits; activation, % at 10 µM; CHO 5-HT1a Ga15 NFAT-bla reporter, FRET ratio; 0% basal, 100% maximal reference agonist; P08908;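 active = activation above the screen-wide mean activation plus 3 SD, cut at about 19% in these data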;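 also: 0% = DMSO wells and 100% = 5-CT at EC100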
Starred values were filed as active, the others as inactive; / = not tested or not shown. Hits are enriched below; roughly 2.9% of the tested compounds scored in any of these assays.

SMILES	5HT1E antag	S1P1 ag-PAM	5HT1E ag	S1P3 agonist	5-HT1A blocker	5HT1a ag
O=C(Nc1ccc(O)cc1)c1cc2n(n1)C(C(F)(F)F)CC(c1ccco1)N2 (stereo not drawn)	1	100*	0	0	3	-1
O=C(c1ccco1)N1CCN(C(=O)C2CCCN(S(=O)(=O)Cc3ccccc3)C2)CC1 (stereo not drawn)	7	/	-1	/	11	70*
CCOC(=O)c1c(C)nn(Cc2cccc(Cl)c2)c1N	5	-17	0	1	24	-2
Cc1cc(C)n(-c2nc(NCCCO)c3c4c(sc3n2)CCCC4)n1	11	-84	1	41*	-18	10
COc1ccccc1N/C(N)=N/c1nc(CSc2ccc(C)cc2)cc(=O)[nH]1	16	59*	0	-1	24	1
Cc1nn(-c2ccccc2)c(OC(=O)c2cccs2)c1S(=O)(=O)c1ccccc1	4	5	-1	1	-6	81*
COc1cccc(Cn2nnc(C(=O)NCc3ccc(F)cc3)c2N)c1	32*	-10	-2	0	15	2
Cc1nc2sccn2c1-c1csc(NCc2ccccc2)n1	-27	113*	1	-1	7	0
C=CCNc1nc(N2CCCCC2)c(C#N)c2c1CN(Cc1ccccc1)CC2	-17	-34	0	-3	/	10
CC(C)(CSc1nncn1N)NS(=O)(=O)c1ccc(Cl)cc1	4	0	-1	-1	-8	1
CCc1ccccc1N(C(=O)CCC(=O)Nc1cc(C)on1)C(C(=O)NC1CCCC1)c1ccco1 (stereo not drawn)	-2	-6	0	0	13	-1
O=C(NCc1ccco1)C1Cc2ccccc2CN1S(=O)(=O)c1ccccc1F (stereo not drawn)	-1	20	0	1	9	-1
CCC(C)(C(=O)NC1CCCC1)N(Cc1ccco1)C(=O)c1ccccn1 (stereo not drawn)	2	-1	0	-1	32	-1
NC(=O)c1oc2ccc(Cl)cc2c1NC(=O)CN1CCOCC1	-9	2	-1	-2	1	0
Clc1ccc(C2CC(c3cccs3)n3ncnc3N2)c(Cl)c1 (stereo not drawn)	-4	-16	0	0	3	-1
CCOC(=O)C1CCN(C(=O)C2CCN(S(=O)(=O)c3cccc4cccnc34)CC2)CC1	7	-1	0	-1	13	1
COc1ccc(COC(=O)C2=C(C)NC(=O)NC2c2ccc(O)c(OC)c2)cc1 (stereo not drawn)	-1	15	0	0	0	-3
Cc1ccccc1CS(=O)(=O)CCC(=O)NCCCN1CCN(c2ccccc2F)CC1	11	22	-1	-1	11	1
CCN=C1SC(CC(=O)Nc2sc(C)c(C)c2C(=O)OC)C(=O)N1CC (stereo not drawn)	-7	0	0	0	-8	1
CCC(C)(C(=O)NC1CCCC1)N(Cc1cccs1)C(C)=O (stereo not drawn)	6	/	0	/	16	-2
O=C(Nc1cccc(Cl)c1)N1CCN(c2ncccn2)CC1	-5	-1	-2	0	-7	-2
O=C(CSc1nccn1-c1ccccc1)Nc1ccc2c(c1)OCO2	10	-1	-1	-2	11	-3
Cc1ccc(OCc2nc(C#N)c(N3CCN(Cc4ccccc4)CC3)o2)cc1	9	18	-1	-2	50*	-3
COc1ccc(-n2c(SCCC(=O)O)nnc2-c2ccncc2)cc1	-2	-8	0	0	-9	-1
CC(C)(C)S(=O)(=O)c1c(C(=O)O)cccc1C(=O)O	2	13	-1	-1	-10	0
SMILES	5HT1E antag	S1P1 ag-PAM	5HT1E ag	S1P3 agonist	5-HT1A blocker	5HT1a ag
CCC(C)Nc1nc(OC)nc(N(C)C#N)n1 (stereo not drawn)	-12	-2	0	-2	/	1
COc1ccccc1-c1cc(C(F)(F)F)nc(S(=O)(=O)CCCC(=O)Nc2cc(C)on2)n1	46*	12	0	0	10	-5
Cc1ccccc1-c1nnc(SCc2ccccc2F)o1	5	89*	0	0	0	4
Cc1cccc(N2CCN(C(=O)COc3cc(=O)n(C)c4ccccc34)CC2)c1C	0	-16	13*	-1	-13	-2
O=C(NCCCN1CCN(c2cccc(Cl)c2)CC1)c1cccc(N2CCCC2=O)c1	0	/	2	/	89*	2
COC(=O)CS(=O)(=O)c1nnc([C@H](Cc2ccccc2)NC(=O)OC(C)(C)C)o1	29*	56*	0	-1	33	-7
COc1ccc(-c2cc(C(F)(F)F)nc(SCC(=O)Nc3cc(C)on3)n2)cc1	1	7	-1	-1	10	-1
Cc1ccc(S(=O)(=O)N2CCN(S(=O)(=O)N3CCCCC3)CC2)cc1	-8	-1	0	0	-9	4
CSc1nc(C)cc(SCCO)n1	-5	/	1	-1	-2	0
O=C(Nc1ccccc1)N1CC=C(c2ccccc2)CC1	0	/	0	1	13	-2
COC(=O)C1=COC(C)C2CN3CCc4c([nH]c5ccccc45)C3CC12 (stereo not drawn)	4	-12	3	0	18	20*
COc1ccccc1OCc1ccc(C(=O)n2nc(C)c(Cl)c2C)o1	-8	-1	0	0	5	0
N#Cc1c(N)nc(SC2CCCCC2=O)c(C#N)c1-c1ccco1 (stereo not drawn)	42*	/	1	/	-4	2
Cc1nc(SCC(=O)N2CCN(c3ccccc3)CC2)c2c(=O)n(C)c(=O)n(C)c2n1	4	13	0	0	10	-3
O=C(NCc1ccc(F)cc1)C1CCC(=O)N1C1CCCCC1 (stereo not drawn)	-1	11	1	-1	3	18
CCCC(=O)Nc1ccc2oc(-c3ccc(OC)c(Br)c3)nc2c1	6	98*	0	0	-10	1
O=C(NCCC1=CCCCC1)C1CCN(S(=O)(=O)c2cccc3cccnc23)CC1	-4	6	0	-1	-2	-4
COc1ccccc1N1CCN(c2ccc(-c3ccccc3)nn2)CC1	51*	/	0	/	38	-1
O=C1CC(C(=O)Nc2ccc(C(=O)N3CCOCC3)cc2)C2(CCCCC2)O1 (stereo not drawn)	-1	-28	0	-1	-14	-1
